Experimental data taken from ChEMBL document CHEMBL4325889, “Natural products hybrids: 3,5,4'-Trimethoxystilbene-5,6,7-trimethoxyflavone chimeric analogs as potential cytotoxic agents against diverse human cancer cells” (Eur J Med Chem, 2019).

Legend:
Type in all cases: functional
[1] = system: CCRF-CEM; assay: Growth inhibition of human CCRF-CEM cells at 10 uM after 48 hrs by SRB assay relative to control; conditions: read-out: GI
Procedure, shortened: (§1)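 Screened at the National Cancer Institute by the standard NCI protocol using the sulforhodamine B assay, which measures cellular protein. Single dose of 10 µM. Result is percent growth inhibition; values above 100% mean cell number fell below the initial population. Values are the average of duplicates.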

[2] = system: HL-60(TB); assay: Growth inhibition of human HL-60(TB) cells at 10 uM after 48 hrs by SRB assay relative to control; conditions: HL-60, 48 h, read-out: GI
Procedure, shortened: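 Run at NCI under its standard single-dose protocol against a leukemia cell panel. Cells were exposed to 10 µM; growth was read by sulforhodamine B staining of cellular protein and expressed as % growth inhibition versus untreated control. Values above 100% mean the cell population fell below the starting count (cytocidal). Each value is the average of duplicates.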

[3] = system: K562; assay: Growth inhibition of human K562 cells at 10 uM after 48 hrs by SRB assay relative to control; conditions: K562, 48 h, read-out: GI; procedure, shortened: as §1
[4] = system: MOLT-4; assay: Growth inhibition of human MOLT4 cells at 10 uM after 48 hrs by SRB assay relative to control; conditions: MOLT-4, 48 h, read-out: GI; procedure, shortened: as §1
[5] = system: RPMI-8226; assay: Growth inhibition of human RPMI8226 cells at 10 uM after 48 hrs by SRB assay relative to control; conditions: RPMI-8226, 48 h, read-out: GI; procedure, shortened: as §1
[6] = system: A549; assay: Growth inhibition of human A549 cells at 10 uM after 48 hrs by SRB assay relative to control; conditions: A549, 48 h, read-out: GI; procedure, shortened: as §1
[7] = system: HOP-62; assay: Growth inhibition of human HOP62 cells at 10 uM after 48 hrs by SRB assay relative to control; conditions: HOP-62, 48 h, read-out: GI; procedure, shortened: as §1
[8] = system: NCI-H226; assay: Growth inhibition of human NCI-H226 cells at 10 uM after 48 hrs by SRB assay relative to control; conditions: NCI-H226, 48 h, read-out: GI; procedure, shortened: as §1
[9] = system: NCI-H23; assay: Growth inhibition of human NCI-H23 cells at 10 uM after 48 hrs by SRB assay relative to control; conditions: NCI-H23, 48 h, read-out: GI; procedure, shortened: as §1
[10] = system: NCI-H322M; assay: Growth inhibition of human NCI-H322M cells at 10 uM after 48 hrs by SRB assay relative to control; conditions: read-out: GI; procedure, shortened: as §1
[11] = system: NCI-H460; assay: Growth inhibition of human NCI-H460 cells at 10 uM after 48 hrs by SRB assay relative to control; conditions: NCI-H460, 48 h, read-out: GI; procedure, shortened: as §1
[12] = system: NCI-H522; assay: Growth inhibition of human NCI-H522 cells at 10 uM after 48 hrs by SRB assay relative to control; conditions: NCI-H522, 48 h, read-out: GI; procedure, shortened: as §1
[13] = system: COLO 205; assay: Growth inhibition of human COLO205 cells at 10 uM after 48 hrs by SRB assay relative to control; conditions: COLO 205, 48 h, read-out: GI; procedure, shortened: as §1
[14] = system: HCC 2998; assay: Growth inhibition of human HCC2998 cells at 10 uM after 48 hrs by SRB assay relative to control; conditions: HCC 2998, 48 h, read-out: GI; procedure, shortened: as §1
[15] = system: SF-295; assay: Growth inhibition of human SF295 cells at 10 uM after 48 hrs by SRB assay relative to control; conditions: SF-295, 48 h, read-out: GI; procedure, shortened: as §1
[16] = system: SF-539; assay: Growth inhibition of human SF539 cells at 10 uM after 48 hrs by SRB assay relative to control; conditions: SF-539, 48 h, read-out: GI; procedure, shortened: as §1
[17] = system: SNB-75; assay: Growth inhibition of human SNB75 cells at 10 uM after 48 hrs by SRB assay relative to control; conditions: SNB-75, 48 h, read-out: GI
Procedure, shortened: (§2)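 NCI screen against its human cancer cell line panel by the standard NCI protocol, SRB protein stain. Single dose of 10 μM. Percent growth inhibition versus control; values above 100% mean the cell population fell below the starting number. Each value is the mean of duplicates.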

[18] = system: LOX IMVI; assay: Growth inhibition of human LOXIMVI cells at 10 uM after 48 hrs by SRB assay relative to control; conditions: read-out: GI; procedure, shortened: as §1
[19] = system: Malme-3M; assay: Growth inhibition of human MALME-3M cells at 10 uM after 48 hrs by SRB assay relative to control; conditions: read-out: GI; procedure, shortened: as §1
[20] = system: MDA-MB-435; assay: Growth inhibition of human MDA-MB-435 cells at 10 uM after 48 hrs by SRB assay relative to control; conditions: MDA-MB-435, 48 h, read-out: GI; procedure, shortened: as §1
[21] = system: SK-MEL-28; assay: Growth inhibition of human SK-MEL-28 cells at 10 uM after 48 hrs by SRB assay relative to control; conditions: SK-MEL-28, 48 h, read-out: GI; procedure, shortened: as §1
[22] = system: UACC-257; assay: Growth inhibition of human UACC257 cells at 10 uM after 48 hrs by SRB assay relative to control; conditions: UACC-257, 48 h, read-out: GI; procedure, shortened: as §2
[23] = system: OVCAR-4; assay: Growth inhibition of human OVCAR4 cells at 10 uM after 48 hrs by SRB assay relative to control; conditions: OVCAR-4, 48 h, read-out: GI; procedure, shortened: as §1
[24] = system: NCI/ADR-RES; assay: Growth inhibition of human NCI/ADR-RES cells at 10 uM after 48 hrs by SRB assay relative to control; conditions: read-out: GI; procedure, shortened: as §1
[25] = system: 786-0; assay: Growth inhibition of human 786-0 cells at 10 uM after 48 hrs by SRB assay relative to control; conditions: 786-0, 48 h, read-out: GI; procedure, shortened: as §1
[26] = system: RXF 393; assay: Growth inhibition of human RXF393 cells at 10 uM after 48 hrs by SRB assay relative to control; conditions: RXF 393, 48 h, read-out: GI; procedure, shortened: as §1
[27] = system: SN12C; assay: Growth inhibition of human SN12C cells at 10 uM after 48 hrs by SRB assay relative to control; conditions: read-out: GI; procedure, shortened: as §1
[28] = system: TK-10; assay: Growth inhibition of human TK10 cells at 10 uM after 48 hrs by SRB assay relative to control; conditions: TK-10, 48 h, read-out: GI; procedure, shortened: as §2
[29] = system: UO-31; assay: Growth inhibition of human UO31 cells at 10 uM after 48 hrs by SRB assay relative to control; conditions: UO-31, 48 h, read-out: GI; procedure, shortened: as §2
[30] = system: PC-3; assay: Growth inhibition of human PC3 cells at 10 uM after 48 hrs by SRB assay relative to control; conditions: PC-3, 48 h, read-out: GI; procedure, shortened: as §1
[31] = system: DU-145; assay: Growth inhibition of human DU145 cells at 10 uM after 48 hrs by SRB assay relative to control; conditions: DU-145, 48 h, read-out: GI; procedure, shortened: as §1
[32] = system: MCF7; assay: Growth inhibition of human MCF7 cells at 10 uM after 48 hrs by SRB assay relative to control; conditions: MCF7, 48 h, read-out: GI; procedure, shortened: as §1
[33] = system: Hs-578T; assay: Growth inhibition of human Hs 578T cells at 10 uM after 48 hrs by SRB assay relative to control; conditions: read-out: GI; procedure, shortened: as §1
[34] = system: BT-549; assay: Growth inhibition of human BT549 cells at 10 uM after 48 hrs by SRB assay relative to control; conditions: BT-549, 48 h, read-out: GI; procedure, shortened: as §1

SMILES	inhibition of growth at 10 µM [1]	inhibition of growth at 10 µM [2]	inhibition of growth at 10 µM [3]	inhibition of growth at 10 µM [4]	inhibition of growth at 10 µM [5]	inhibition of growth at 10 µM [6]	inhibition of growth at 10 µM [7]	inhibition of growth at 10 µM [8]	inhibition of growth at 10 µM [9]	inhibition of growth at 10 µM [10]	inhibition of growth at 10 µM [11]	inhibition of growth at 10 µM [12]	inhibition of growth at 10 µM [13]	inhibition of growth at 10 µM [14]	inhibition of growth at 10 µM [15]	inhibition of growth at 10 µM [16]	inhibition of growth at 10 µM [17]	inhibition of growth at 10 µM [18]	inhibition of growth at 10 µM [19]	inhibition of growth at 10 µM [20]	other results
COc1ccc(NC(=O)c2cccc(-c3cc(=O)c4c(OC)c(OC)c(OC)cc4o3)c2)cc1	50.7%	21.2%	50.4%	36.8%	87.5%	22.4%	31%	18.5%	28.7%	24.5%	33.9%	39%	30.6%	26.3%	33.6%	27.7%	19.7%	75.4%	21.4%	23.8%	inhibition of growth at 10 µM [21]: 28.7%; inhibition of growth at 10 µM [22]: -2.76%; inhibition of growth at 10 µM [23]: 15.3%; inhibition of growth at 10 µM [24]: 47.2%; inhibition of growth at 10 µM [25]: 29.3%; inhibition of growth at 10 µM [26]: 59.9%; inhibition of growth at 10 µM [27]: 35%; inhibition of growth at 10 µM [28]: 15.7%; inhibition of growth at 10 µM [29]: 56.1%; inhibition of growth at 10 µM [30]: 38.8%; inhibition of growth at 10 µM [31]: 26.3%; inhibition of growth at 10 µM [32]: 21.1%; inhibition of growth at 10 µM [33]: 41.6%; inhibition of growth at 10 µM [34]: 53.1%
COc1cc2oc(-c3cccc(C(=O)Nc4ccccc4)c3)cc(=O)c2c(O)c1OC	-0.19%	7.3%	2.93%	0.26%	16.5%	39.7%	91.1%	26.8%	13.1%	33.6%	66.3%	8.74%	7.73%	10.3%	30%	80.6%	78.2%	11.9%	35.5%	41.7%	inhibition of growth at 10 µM [21]: 12.6%; inhibition of growth at 10 µM [22]: 15.7%; inhibition of growth at 10 µM [23]: 120%; inhibition of growth at 10 µM [24]: 20.9%; inhibition of growth at 10 µM [25]: 68.5%; inhibition of growth at 10 µM [26]: 43.5%; inhibition of growth at 10 µM [27]: 25.2%; inhibition of growth at 10 µM [28]: 39.2%; inhibition of growth at 10 µM [29]: 40.3%; inhibition of growth at 10 µM [30]: 29%; inhibition of growth at 10 µM [31]: 34.4%; inhibition of growth at 10 µM [32]: 21.9%; inhibition of growth at 10 µM [33]: 88.9%; inhibition of growth at 10 µM [34]: 39.9%
COc1cc2oc(-c3cccc(NC(=O)c4ccccc4)c3)cc(=O)c2c(OC)c1OC	54.3%	39.5%	56.9%	59.4%	73.4%	31.1%	21.6%	18.6%	27.1%	16.2%	21.3%	50.7%	15.6%	12.2%	22.2%	32.2%	22.6%	38.3%	13.2%	19.3%	inhibition of growth at 10 µM [21]: 26.8%; inhibition of growth at 10 µM [22]: 0.33%; inhibition of growth at 10 µM [23]: 18.3%; inhibition of growth at 10 µM [24]: 25.5%; inhibition of growth at 10 µM [25]: 21.9%; inhibition of growth at 10 µM [26]: 25.6%; inhibition of growth at 10 µM [27]: 23.8%; inhibition of growth at 10 µM [28]: 8.72%; inhibition of growth at 10 µM [29]: 49%; inhibition of growth at 10 µM [30]: 46.9%; inhibition of growth at 10 µM [31]: 14.5%; inhibition of growth at 10 µM [32]: 22.7%; inhibition of growth at 10 µM [33]: 2.76%; inhibition of growth at 10 µM [34]: 25.9%
COc1cc2oc(-c3cccc(C(=O)Nc4ccc5c(c4)OCO5)c3)cc(=O)c2c(O)c1OC	2.77%	5.71%	5.51%	-0.5%	20.2%	25.1%	39.6%	21.5%	27.3%	19%	45.7%	23.9%	5.22%	-4.53%	7.93%	11.2%	15.4%	11.8%	11.9%	20.9%	inhibition of growth at 10 µM [21]: 10.2%; inhibition of growth at 10 µM [22]: 21.8%; inhibition of growth at 10 µM [23]: 99.9%; inhibition of growth at 10 µM [24]: 29.4%; inhibition of growth at 10 µM [25]: 35.7%; inhibition of growth at 10 µM [26]: 18.5%; inhibition of growth at 10 µM [27]: 31.3%; inhibition of growth at 10 µM [28]: 1.4%; inhibition of growth at 10 µM [29]: 17.9%; inhibition of growth at 10 µM [30]: 27.7%; inhibition of growth at 10 µM [31]: 19.6%; inhibition of growth at 10 µM [32]: 8.35%; inhibition of growth at 10 µM [33]: 27.3%; inhibition of growth at 10 µM [34]: 16%
